What was measured:
B-cell line [1] = experiment: Immunosuppressive activity in Balb/c mouse B cells assessed as inhibition of LPS-induced cell proliferation at 100 uM after 48 hrs by MTT assay relative to control; format: functional
In short: (§1)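 Balb/c spleen single-cell suspension, RBCs lysed with tris-ammonium chloride, viability by trypan blue; 1×10^6 cells/mL stimulated with LPS (10 μg/mL) for B cells, test agent 1, 10 or 100 μM, 48 h at 37 °C, 5% CO2. MTT 4 h, DMSO solubilization, OD 540 nm; % change vs mitogen control; triplicate, three separate experiments.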

B-cell line [2] = experiment: Immunosuppressive activity in Balb/c mouse B cells assessed as inhibition of LPS-induced cell proliferation at 10 uM after 48 hrs by MTT assay relative to control; format: functional; in short: as §1
B-cell line [3] = experiment: Immunostimulant activity in Balb/c mouse B cells assessed as induction of LPS-induced cell proliferation at 1 uM after 48 hrs by MTT assay relative to control; format: cell-based; in short: as §1
Murine T-cell line [4] = experiment: Cytotoxicity against Balb/c mouse T cells assessed as decrease in cell survival at 100 uM by MTT assay; format: cell-based
In short: (§2)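 Balb/c splenocytes (RBC lysed with tris-ammonium chloride, trypan blue viability) seeded at 1×10^6 cells/mL with Con A or LPS (10 μg/mL each) and test agent at 1, 10 or 100 μM for 48 h at 37 °C, 5% CO2; MTT added for 4 h, formazan dissolved in DMSO, OD 540 nm. Cytotoxicity scored +/−; triplicate, three separate experiments.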

Murine T-cell line [5] = experiment: Cytotoxicity against Balb/c mouse T cells assessed as decrease in cell survival at 10 uM by MTT assay; format: cell-based; in short: as §2
Murine T-cell line [6] = experiment: Cytotoxicity against Balb/c mouse T cells assessed as decrease in cell survival at 1 uM by MTT assay; format: cell-based; in short: as §2
B-cell line [7] = experiment: Cytotoxicity against Balb/c mouse B cells assessed as decrease cell survival at 100 uM by MTT assay; format: cell-based; in short: as §2
B-cell line [8] = experiment: Cytotoxicity against Balb/c mouse B cells assessed as decrease cell survival at 10 uM by MTT assay; format: cell-based; in short: as §2
B-cell line [9] = experiment: Cytotoxicity against Balb/c mouse B cells assessed as decrease cell survival at 1 uM by MTT assay; format: cell-based; in short: as §2
Murine T-cell line [10] = experiment: Immunosuppressive activity in Balb/c mouse T cells assessed as inhibition of ConA-induced cell proliferation at 1 uM after 48 hrs by MTT assay relative to control
Murine T-cell line [11] = experiment: Immunosuppressive activity in Balb/c mouse T cells assessed as inhibition of ConA-induced cell proliferation at 10 uM after 48 hrs by MTT assay relative to control
Murine T-cell line [12] = experiment: Immunosuppressive activity in Balb/c mouse T cells assessed as inhibition of ConA-induced cell proliferation at 100 uM after 48 hrs by MTT assay relative to control
B-cell line [13] = experiment: Immunosuppressive activity in Balb/c mouse B cells assessed as inhibition of LPS-induced cell proliferation at 1 uM after 48 hrs by MTT assay relative to control; format: functional; in short: as §1
B-cell line [14] = experiment: Immunostimulant activity in Balb/c mouse B cells assessed as induction of LPS-induced cell proliferation at 10 uM after 48 hrs by MTT assay relative to control; format: cell-based; in short: as §1
B-cell line [15] = experiment: Immunostimulant activity in Balb/c mouse B cells assessed as induction of LPS-induced cell proliferation at 100 uM after 48 hrs by MTT assay relative to control; format: cell-based; in short: as §1
Murine T-cell line [16] = experiment: Immunostimulant activity in Balb/c mouse T cells assessed as induction of ConA-induced cell proliferation at 100 uM after 48 hrs by MTT assay relative to control
Mus musculus [17] = experiment: Inhibition of delayed-type hypersensitivity reaction in Balb/c mouse assessed as decrease in sheep RBC-induced footpad thickness at 12.5 mg/kg, po qd administered 6 consecutive days followed by sheep RBC challenge measured after 24 to 48 hrs by spheromicrometer relative to control; format: functional
In short: (§3)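 Female Balb/c mice, groups of six, SRBC-immunized; oral dosing starting 2 h after SRBC, then once daily. Six days later baseline left hind footpad thickness read by spheromicrometer, then intradermal footpad challenge with 20 μL of 5×10^9 SRBC/mL; thickness re-measured at 24 and 48 h versus control group.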

Mus musculus [18] = experiment: Inhibition of delayed-type hypersensitivity reaction in Balb/c mouse assessed as decrease in sheep RBC-induced footpad thickness at 25 mg/kg, po qd administered 6 consecutive days followed by sheep RBC challenge measured after 24 to 48 hrs by spheromicrometer relative to control; format: functional; in short: as §3
Mus musculus [19] = experiment: Inhibition of humoral immune response in Balb/c mouse assessed as decrease in sheep RBC hemagglutination at 6.25 mg/kg, po qd administered 6 consecutive days measured on day 7 by micro titration method relative to control; format: functional; details: 168 h
In short: (§4)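 Female Balb/c mice, groups of six, immunized with SRBC and dosed orally; blood taken on day 7 for primary antibody titre, hemagglutination titre determined by modified microtitration; suppression versus control group.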

Mus musculus [20] = experiment: Inhibition of humoral immune response in Balb/c mouse assessed as decrease in sheep RBC hemagglutination at 25 mg/kg, po qd administered 6 consecutive days measured on day 7 by micro titration method relative to control; format: functional; details: 168 h; in short: as §4
Murine T-cell line [21] = experiment: Immunostimulant activity in Balb/c mouse T cells assessed as induction of ConA-induced cell proliferation at 10 uM after 48 hrs by MTT assay relative to control

| SMILES | inhibition at 100 µM (B-cell line [1]) | inhibition at 10 µM (B-cell line [2]) | Activity (Murine T-cell line [4]) | Activity (Murine T-cell line [5]) | Activity (Murine T-cell line [6]) | Activity (B-cell line [7]) | Activity (B-cell line [8]) | Activity (B-cell line [9]) | inhibition at 1 µM (Murine T-cell line [10]) | inhibition at 10 µM (Murine T-cell line [11]) | inhibition at 100 µM (Murine T-cell line [12]) | inhibition at 1 µM (B-cell line [13]) | also measured |
| --- | --- | --- | --- | --- | --- | --- | --- | --- | --- | --- | --- | --- | --- |
| Cc1cc(OC(=O)C(C)C)c(C)c2c1CC[C@H]1[C@H](C)C(=O)O[C@@H]21 | 52.1% | 33.3% | Non-Toxic | Non-Toxic | Non-Toxic | Non-Toxic | Non-Toxic | Non-Toxic | 53.3% | 61.5% | 73.2% |  | Activity (B-cell line [3]): 20.83% |
| CCCCCCCC(=O)Oc1cc(C)c2c(c1C)[C@@H]1OC(=O)[C@@H](C)[C@@H]1CC2 | 57.3% |  | Toxic | Non-Toxic | Non-Toxic | Toxic | Non-Toxic | Non-Toxic | 50.4% | 43.1% | 4.22% | 37.5% | Activity (B-cell line [14]): 53.12% |
| Cc1cc(OCc2ccccc2)c(C)c2c1CC[C@H]1[C@H](C)C(=O)O[C@@H]21 |  | 74% | Toxic | Non-Toxic | Non-Toxic | Toxic | Non-Toxic | Non-Toxic | 58% | 60% |  | 53% | Activity (B-cell line [15]): 29%; Activity (Murine T-cell line [16]): 16% |
| Cc1cc(OC(=O)C(C)(C)C)c(C)c2c1CC[C@H]1[C@H](C)C(=O)O[C@@H]21 | 80.5% | 66% | Non-Toxic | Non-Toxic | Non-Toxic | Non-Toxic | Non-Toxic | Non-Toxic | 35.1% | 58.1% | 75% | 48.7% | inhibition in vivo at 12.5 mg/kg (Mus musculus [17]): 30%; inhibition in vivo at 25 mg/kg (Mus musculus [18]): 35%; inhibition in vivo at 6.25 mg/kg (Mus musculus [19]): 28%; inhibition in vivo at 25 mg/kg (Mus musculus [20]): 41% |
| CC1=C2[C@H]3OC(=O)[C@@H](C)[C@@H]3CC[C@@]2(C)C=CC1=O [SANTONIN] | 33.2% | 27.1% | Non-Toxic | Non-Toxic | Non-Toxic | Non-Toxic | Non-Toxic | Non-Toxic | 35.4% |  | 8.16% | 19% | Activity (Murine T-cell line [21]): 3.55% |
